“And” between values parts separate entries of the source, which are not always exact repeats. Identical values can stand only once.
Assays:
[1] = (§1) Area under curve was determined after oral administration in rats; format: ADME, organism-based; design: concentration or dose not given beside the values; details: rat, in vivo
Procedure, shortened: (§2)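 Sprague Dawley rats instrumented 2 days before, conscious; prodrug in water given orally and free acid in 50% PEG-300 intravenously, 1 mg/kg each, six rats per group. Serial blood sampling on EDTA or citrate; plasma deproteinized with acetonitrile plus internal standard, filtered. AUC, Cmax and t1/2β from mean concentration–time curves; F = oral AUC / iv AUC.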

[2] = target: Integrin alpha-IIb/beta-3 (Homo sapiens, UniProt P05106+P08514); assay: Tested for inhibition of the binding of fibrinogen to purified human GPIIb-IIIa in a 96-well format (ELISA assay); format: protein-complex assay
Procedure, shortened: (§3)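 Purified GPIIb-IIIa or vitronectin receptor, 0.5 μg/well, coated overnight at 4 °C, BSA-blocked. Compound plus 10 nM biotinylated ligand added in triplicate, 2 h at room temperature, pH 7.4 Tris with CaCl2 and BSA.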

[3] = species: Rattus norvegicus; assay: Bioavailability in rat; format: ADME, organism-based; details: in vivo; procedure, shortened: as §2
[4] = target: Integrin alpha-V/beta-3 (Homo sapiens, UniProt P05106+P06756); assay: Inhibition of vitronectin binding to Vitronectin receptor (alpha V beta 3); format: protein-complex assay
Procedure, shortened: as §3, with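 “BSA. Detected by anti-biotin alkaline phosphatase conjugate, read at 405 nm; BSA-well binding subtracted; IC50 from three experiments.” for “BSA.”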

[5] = species: Canis familiaris; assay: Clearance of the drug was measured in the plasma of dog; format: ADME, organism-based, Canis lupus familiaris; details: in vivo
Procedure, shortened: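 Fasted male beagle dogs (n = 4): prodrug at 1 mg/kg orally, active drug intravenously. Plasma drug measured by LC/MS/MS. t1/2β from the linear portion of the log concentration–time curve; Vz = dose/(AUCINF·λz); F corrected for molecular weight and dose differences.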

[6] = Clearance of the drug was measured in cynomolgus; format: ADME; details: cercopithecidae, in vivo; read-out: CI
Procedure, shortened: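 Fasted, chair-restrained cynomolgus monkeys. Active acid given as a 15 min iv infusion in 50% PEG-300 diluted with plasmalyte; prodrug given a week later in water by nasogastric tube to the same animals. EDTA plasma sampled over 0–48 h and assayed by LC/MS/MS. t1/2β taken from the terminal log-linear phase; Vz = dose/(AUCINF·λz); F corrected for molecular weight and dose.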

[7] = as §1; format: ADME, organism-based; details: rat, in vivo; procedure, shortened: as §2
[8] = system: Mus musculus; assay: Compound was tested for bleeding time in mice at a dose of 100 mg/kg vs DMSO (vehicle); format: functional
Procedure, shortened: (§4)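 Anesthetized female C57/bl mice given an iv tail-vein bolus in 10% DMSO in water (~150 μL); vehicle controls received DMSO. Tail transected 2 mm from the tip and immersed in 37 °C normal saline. Bleeding time recorded to cessation of flow by visual inspection, up to 900 s.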

[9] = system: Mus musculus; assay: Compound was tested for bleeding time in mice at a dose of 10 mg/kg vs DMSO (vehicle); format: functional; procedure, shortened: as §4
[10] = system: Mus musculus; assay: Compound was tested for bleeding time in mice at a dose of 40 mg/kg vs DMSO (vehicle); format: functional; procedure, shortened: as §4
[11] = system: Mus musculus; assay: Compound was tested for bleeding time in mice at a dose of 50 mg/kg vs DMSO (vehicle); format: functional; procedure, shortened: as §4
[12] = Inhibition of Human umbilical vein endothelial cells (HUVEC) adhesion to Vitronectin; format: cell-based
[13] = Inhibition of Human umbilical vein endothelial cells (HUVEC) adhesion to fibronectin; format: cell-based
[14] = Inhibition of Human umbilical vein endothelial cells (HUVEC) adhesion to vitronectin; format: cell-based

Chain of Integrin alpha-V/beta-3 (P05106 27-788 limits assumed): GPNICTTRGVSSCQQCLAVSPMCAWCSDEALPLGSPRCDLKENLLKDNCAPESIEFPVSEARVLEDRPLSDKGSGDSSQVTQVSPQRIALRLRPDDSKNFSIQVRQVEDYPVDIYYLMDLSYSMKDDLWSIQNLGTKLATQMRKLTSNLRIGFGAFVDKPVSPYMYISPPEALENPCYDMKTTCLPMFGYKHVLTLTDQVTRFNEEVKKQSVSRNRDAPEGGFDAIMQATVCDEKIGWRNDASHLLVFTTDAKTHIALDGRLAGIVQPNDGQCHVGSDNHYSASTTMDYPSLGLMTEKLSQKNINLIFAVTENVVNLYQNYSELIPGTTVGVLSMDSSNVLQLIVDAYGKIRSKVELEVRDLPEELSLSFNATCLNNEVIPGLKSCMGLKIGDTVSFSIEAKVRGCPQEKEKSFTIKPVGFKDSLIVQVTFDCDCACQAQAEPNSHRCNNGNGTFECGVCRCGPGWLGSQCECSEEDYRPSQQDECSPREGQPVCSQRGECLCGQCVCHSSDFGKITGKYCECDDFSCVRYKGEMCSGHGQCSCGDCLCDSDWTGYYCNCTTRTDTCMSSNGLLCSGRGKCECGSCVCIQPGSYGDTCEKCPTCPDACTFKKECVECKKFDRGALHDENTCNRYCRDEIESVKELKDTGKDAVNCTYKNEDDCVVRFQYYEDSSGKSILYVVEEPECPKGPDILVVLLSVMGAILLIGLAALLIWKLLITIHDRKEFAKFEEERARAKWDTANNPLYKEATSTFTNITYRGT
Chain of Integrin alpha-V/beta-3 (P06756 31-889 limits assumed): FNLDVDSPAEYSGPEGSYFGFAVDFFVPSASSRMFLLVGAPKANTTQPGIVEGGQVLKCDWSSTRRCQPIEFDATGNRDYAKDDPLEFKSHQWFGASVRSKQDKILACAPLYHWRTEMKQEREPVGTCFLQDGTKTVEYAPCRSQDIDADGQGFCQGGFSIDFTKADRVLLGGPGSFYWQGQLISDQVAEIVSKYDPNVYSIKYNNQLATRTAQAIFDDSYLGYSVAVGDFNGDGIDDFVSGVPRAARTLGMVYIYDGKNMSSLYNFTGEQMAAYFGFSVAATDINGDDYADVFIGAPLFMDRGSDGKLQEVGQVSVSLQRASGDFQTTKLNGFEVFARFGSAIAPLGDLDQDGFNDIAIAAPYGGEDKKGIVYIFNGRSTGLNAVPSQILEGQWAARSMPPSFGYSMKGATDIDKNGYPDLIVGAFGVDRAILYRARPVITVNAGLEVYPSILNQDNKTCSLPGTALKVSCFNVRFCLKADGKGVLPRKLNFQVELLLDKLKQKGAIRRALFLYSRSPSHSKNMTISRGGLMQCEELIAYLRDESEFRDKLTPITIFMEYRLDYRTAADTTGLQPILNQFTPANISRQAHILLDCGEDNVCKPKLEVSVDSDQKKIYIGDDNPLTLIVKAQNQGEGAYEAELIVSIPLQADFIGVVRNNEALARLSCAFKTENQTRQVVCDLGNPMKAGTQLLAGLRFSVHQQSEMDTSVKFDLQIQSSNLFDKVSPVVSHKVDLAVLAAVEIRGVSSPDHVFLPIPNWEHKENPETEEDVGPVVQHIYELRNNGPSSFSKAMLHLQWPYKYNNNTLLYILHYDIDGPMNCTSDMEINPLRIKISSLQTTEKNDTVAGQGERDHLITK
Chain of Integrin alpha-V/beta-3 (P06756 891-1048 limits assumed): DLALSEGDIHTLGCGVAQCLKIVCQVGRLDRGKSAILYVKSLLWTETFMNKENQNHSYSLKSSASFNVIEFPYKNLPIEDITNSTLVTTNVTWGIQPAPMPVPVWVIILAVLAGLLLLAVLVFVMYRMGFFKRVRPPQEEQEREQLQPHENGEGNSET
Chain of Integrin alpha-IIb/beta-3 (P05106 27-788 limits assumed): as the sequence (P05106 27-788 limits assumed) above
Chain of Integrin alpha-IIb/beta-3 (P08514 32-887 limits assumed): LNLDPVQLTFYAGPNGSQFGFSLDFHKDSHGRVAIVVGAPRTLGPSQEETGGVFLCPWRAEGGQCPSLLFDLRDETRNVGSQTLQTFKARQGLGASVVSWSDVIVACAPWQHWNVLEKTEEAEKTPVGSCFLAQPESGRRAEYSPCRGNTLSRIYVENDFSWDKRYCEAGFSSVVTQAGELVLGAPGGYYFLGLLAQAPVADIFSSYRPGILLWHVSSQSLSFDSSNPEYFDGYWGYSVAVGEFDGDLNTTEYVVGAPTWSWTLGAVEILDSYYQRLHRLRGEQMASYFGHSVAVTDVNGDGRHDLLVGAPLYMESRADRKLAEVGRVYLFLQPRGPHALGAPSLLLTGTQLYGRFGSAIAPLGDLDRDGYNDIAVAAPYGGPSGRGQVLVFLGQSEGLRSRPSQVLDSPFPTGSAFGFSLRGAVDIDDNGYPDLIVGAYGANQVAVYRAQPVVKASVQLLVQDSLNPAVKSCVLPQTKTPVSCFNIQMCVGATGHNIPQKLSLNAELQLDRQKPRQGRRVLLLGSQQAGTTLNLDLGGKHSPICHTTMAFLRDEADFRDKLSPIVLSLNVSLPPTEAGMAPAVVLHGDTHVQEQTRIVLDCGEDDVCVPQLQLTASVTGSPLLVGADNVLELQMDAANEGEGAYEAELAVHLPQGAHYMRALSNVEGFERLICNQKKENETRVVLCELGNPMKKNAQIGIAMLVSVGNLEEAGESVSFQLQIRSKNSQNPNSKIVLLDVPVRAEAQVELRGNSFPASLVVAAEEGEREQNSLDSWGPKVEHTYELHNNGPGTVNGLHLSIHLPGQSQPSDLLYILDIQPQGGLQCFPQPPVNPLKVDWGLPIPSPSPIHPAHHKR
Chain of Integrin alpha-IIb/beta-3 (P08514 891-1039 limits assumed): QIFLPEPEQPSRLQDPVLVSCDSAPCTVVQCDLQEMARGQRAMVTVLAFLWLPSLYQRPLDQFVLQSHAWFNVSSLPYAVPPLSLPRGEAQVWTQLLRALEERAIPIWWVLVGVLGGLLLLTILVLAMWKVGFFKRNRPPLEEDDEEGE

SMILES | IC50 [2] | further results
CCOC(=O)CCNC(=O)N1CCC2(CC1)CC(=O)N(c1ccc(C(=N)NO)cc1)C2 | – | AUC [1]: 95.6 ng·h/mL
CN1C(=O)N(c2ccc(C(=N)N)cc2)CC12CCN(C(=O)NCCC(=O)O)CC2 | 400 nM | –
NC(=NN1CCOCC1)c1ccc(N2CCC3(CCN(C(=O)CCCC(=O)O)CC3)C2=O)cc1 | 4180 nM | –
N=C(N)c1ccc(N2CCC3(CCN(C(=O)CC(=O)O)CC3)C2=O)cc1 | 15800 nM | –
CN1C(=O)N(c2ccc(C(=N)N)cc2)C(=O)C12CCN(C(=O)CCCC(=O)O)CC2 | 100 nM | –
CN1C(=O)N(c2ccc(C(=N)N)cc2)C(=O)C12CCN(C(=O)CC(CC(=O)O)c1ccccc1)CC2 (centres undefined) | 32 nM | –
CCOC(=O)CCNC(=O)N1CCC2(CC1)C(=O)N(c1ccc(C(=N)NO)cc1)C(=O)N2C | – | AUC [1]: 60 ng·h/mL
C[C@H](CC(=O)O)NC(=O)N1CCC2(CC1)CCN(c1ccc(C(=N)N)cc1)C2=O | 5 nM | –
CC(C)(COC(=O)N1CCC2(CC1)CC(=O)N(c1ccc(C(=N)N)cc1)C2)C(=O)O | 15000 nM | –
N=C(N)c1ccc(N2C(=O)NC3(CCN(C(=O)CCCC(=O)O)CC3)C2=O)cc1 | 21 nM | –
CC(CC(=O)O)NC(=O)N1CCC2(CC1)CCN(c1ccc(C(=N)N)cc1)C2=O (centres undefined) | 4 nM | –
N=C(N)c1ccc(N2CC3(CCN(C(=O)CCCC(=O)O)CC3)NC2=O)cc1 | 751 nM | –
C[C@@H](CC(=O)O)CC(=O)N1CCC2(CC1)CCN(c1ccc(C(=N)N)cc1)C2=O | 4 nM | –
CCCCOC(=O)N[C@@H](CCC(=O)N1CCC2(CC1)C(=O)N(c1ccc(C(=N)NO)cc1)C(=O)N2C)C(=O)OCC | – | F [3]: Not detected
N=C(N)c1ccc(N2C(=O)CC3(CCN(C(=O)CCCC(=O)O)CC3)C2=O)cc1 | 430 nM | –
N=C(N)c1ccc(N2CCC3(CCN(C(=O)COCC(=O)O)CC3)C2=O)cc1 | 17 nM | IC50 [4]: > 50000 nM
CCCCOC(=O)N[C@@H](CCC(=O)N1CCC2(CC1)CC(=O)N(c1ccc(C(=N)N)cc1)C2=O)C(=O)O | 30 nM | –
N=C(N)c1ccc(N2CC3(CCN(C(=O)CCCC(=O)O)CC3)CC2=O)cc1 | 650 nM | –
CCOC(=O)CCNC(=O)N[C@H]1CCN(c2ccc(C(=N)N)cc2)C1=O [ORBOFIBAN] | 2.38 nM | –
C[C@H](CC(=O)O)CC(=O)N1CCC2(CC1)CCN(c1ccc(C(=N)N)cc1)C2=O | 5 nM | –
N=C(N)c1ccc(N2CC3(CCN(C(=O)NCCC(=O)O)CC3)CC2=O)cc1 | 350 nM | –
N=C(N)c1ccc(N2C(=O)CC3(CCN(C(=O)NCCC(=O)O)CC3)C2=O)cc1 | 410 nM | –
CN1C(=O)N(c2ccc(C(=N)N)cc2)C(=O)C12CCN(C(=O)NC(CC(=O)O)c1ccccc1)CC2 (centres undefined) | 50 nM | –

SMILES | IC50 [2] | further results
N=C(N)c1ccc(N2CCC3(CCN(C(=O)CC(CC(=O)O)c4ccccc4)CC3)C2=O)cc1 (centres undefined) | 90 nM | –
CCOC(=O)CCNC(=O)N1CCC2(CC1)CCN(c1ccc(C(=N)NO)cc1)C2=O | – | CI [5]: 8.43 mL/min/kg; clearance [6]: 5.12 mL/min/kg; AUC [7]: 565 ng·h/mL
N=C(N)c1ccc(N2C(=O)NC3(CCN(C(=O)NCCC(=O)O)CC3)C2=O)cc1 | 329 nM | –
Cc1noc(C)c1S(=O)(=O)N[C@@H](CCC(=O)N1CCC2(CC1)C(=O)N(c1ccc(C(=N)N)cc1)C(=O)N2C)C(=O)O | 16 nM | –
N=C(N)c1ccc(N2CC3(CCN(C(=O)CCC(=O)O)CC3)CC2=O)cc1 | 10500 nM | –
N=C(N)c1ccc(N2CCC3(CCN(C(=O)NCCC(=O)O)CC3)C2=O)cc1 | 4 nM and 3.9 nM | IC50 [4]: > 50000 nM
CCCCOC(=O)N[C@@H](CCC(=O)N1CCC2(CC1)CCN(c1ccc(C(=N)N)cc1)C2=O)C(=O)O | 5 nM | –
CCOC(=O)CC(CC(=O)N1CCC2(CC1)CCN(c1ccc(C(=N)NO)cc1)C2=O)c1ccccc1 (centres undefined) | – | AUC [1]: 7.9 ng·h/mL
CN1C(=O)N(c2ccc(C(=N)N)cc2)CC12CCN(C(=O)CCCC(=O)O)CC2 | 1020 nM | –
CCCCOC(=O)N[C@@H](CCC(=O)N1CCC2(CC1)CCN(c1ccc(C(=N)NO)cc1)C2=O)C(=O)OCC | – | AUC [1]: 184 ng·h/mL
CCNC(=N)c1ccc(N2CCC3(CCN(C(=O)CCCC(=O)O)CC3)C2=O)cc1 | 841 nM | –
N=C(N)c1ccc(N2CC3(CCN(C(=O)CC(=O)O)CC3)CC2=O)cc1 | 25000 nM | –
N=C(N)c1ccc(N2CCC3(CCN(CCCCC(=O)O)CC3)C2=O)cc1 | 7800 nM | –
CCOC(=O)COCC(=O)N1CCC2(CC1)CCN(c1ccc(C(=N)NO)cc1)C2=O | – | CI [5]: 3.28 mL/min/kg; clearance [6]: 2.7 mL/min/kg; AUC [1]: 651 ng·h/mL
CN1C(=O)N(c2ccc(C(=N)N)cc2)CC12CCN(C(=O)CC(CC(=O)O)c1ccccc1)CC2 (centres undefined) | 20 nM | –
N=C(N)c1ccc(N2CC3(CCN(C(=O)CCCCC(=O)O)CC3)CC2=O)cc1 | 7300 nM | –
Cc1ccc(S(=O)(=O)N[C@@H](CNC(=O)N2CCC3(CC2)C(=O)N(c2ccc(C(=N)N)cc2)C(=O)N3C)C(=O)O)cc1 | 2 nM | –
CCOC(=O)CCCC(=O)N1CCC2(CC1)CCN(c1ccc(C(=N)NO)cc1)C2=O | – | CI [5]: 6.44 mL/min/kg; clearance [6]: 6.51 mL/min/kg; AUC [1]: 501 ng·h/mL
Cc1noc(C)c1S(=O)(=O)N[C@@H](CCC(=O)N1CCC2(CC1)CCN(c1ccc(C(=N)N)cc1)C2=O)C(=O)O | 5 nM | Bleeding time [8]: 890.6 s; Bleeding time [9]: 96.7 s; Bleeding time [10]: 196.5 s; Bleeding time [11]: 562.5 s
N=C(N)c1ccc(N2CCC3(CCN(C(=O)CCCC(=O)O)CC3)C2=O)cc1 | 4 nM | IC50 [12]: > 50000 nM; IC50 [4]: > 50000 nM; IC50 [13]: > 50000 nM
N=C(N)c1ccc(N2CCC3(CCN(C(=O)CCC(=O)O)CC3)C2=O)cc1 | 5600 nM | –
CCOC(=O)CCNC(=O)N1CCC2(CC1)CN(c1ccc(C(=N)NO)cc1)C(=O)N2C | – | AUC [1]: 24 ng·h/mL
CCOC(=O)COC1CCN(C(=O)[C@H](C)NC(=O)c2ccc(/C(N)=N/O)cc2)CC1 [SIBRAFIBAN] | 1.14 nM | IC50 [14]: > 50000 nM; IC50 [4]: > 50000 nM; IC50 [13]: > 50000 nM

From ChEMBL document CHEMBL1137087, “Discovery of novel 2,8-diazaspiro[4.5]decanes as orally active glycoprotein IIb-IIIa antagonists” (J Med Chem, 2004)
